In brackets after ≈: the same amount, converted by molar mass.
Experiments:
Plasmodium falciparum [1] = test: Antimalarial activity after 24 hrs against chloroquine-sensitive Plasmodium falciparum D6 infected type A+ human erythrocytes by [3H]hypoxanthine uptake; assay type: functional; conditions: read-out: ED50 (the source's name)
Plasmodium falciparum [2] = test: Antimalarial activity after 24 hrs against chloroquine-resistant Plasmodium falciparum W2 infected type A+ human erythrocytes by [3H]hypoxanthine uptake; assay type: functional; conditions: read-out: ED50 (the source's name)
[3] = Selectivity index, ED50 for human KB cells to ED50 for chloroquine-sensitive Plasmodium falciparum D6; assay type: toxicity, cell-based; conditions: read-out: Ratio ED50
In short: (§1)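 Selectivity index is the ED50 in KB cells divided by the ED50 against the P. falciparum strain (D-6, chloroquine-sensitive; W-2, chloroquine-resistant). Parasite ED50s are expressed in ng/ml and KB ED50s in µg/ml.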

[4] = Selectivity index, ED50 for human KB cells to ED50 for chloroquine-resistant Plasmodium falciparum W2; assay type: toxicity, cell-based; conditions: read-out: Ratio ED50; in short: as §1
[5] = Cytotoxicity against human BCA1 cells after 3 days by SRB assay; assay type: functional; conditions: BCA1, 72 h, read-out: ED50 (the source's name)
HT-1080 = test: Cytotoxicity against human HT1080 cells after 3 days by SRB assay; assay type: functional; conditions: HT-1080, 72 h, read-out: ED50 (the source's name)
[6] = Cytotoxicity against human LUC1 cells after 3 days by SRB assay; assay type: functional; conditions: LUC1, 72 h, read-out: ED50 (the source's name)
SK-MEL-2 = test: Cytotoxicity against human SK-MEL-2 cells after 3 days by SRB assay; assay type: functional; conditions: SK-MEL-2, 72 h, read-out: ED50 (the source's name)
[7] = Cytotoxicity against human Col1 cells after 3 days by SRB assay; assay type: functional; conditions: Col1, 72 h, read-out: ED50 (the source's name)
[8] = Cytotoxicity against human KB cells after 3 days by SRB assay; assay type: cell-based; conditions: read-out: ED50
[9] = Cytotoxicity against vinblastine-resistant human KBV1 cells after 3 days by SRB assay; assay type: functional; conditions: KB-V1, 72 h, read-out: ED50 (the source's name)
P388 = test: Cytotoxicity against mouse P388 cells after 3 days by SRB assay; assay type: functional; conditions: P388, 72 h, read-out: ED50 (the source's name)
A-431 = test: Cytotoxicity against human A431 cells after 3 days by SRB assay; assay type: functional; conditions: A-431, 72 h, read-out: ED50 (the source's name)
LNCaP = test: Cytotoxicity against human LNCAP cells after 3 days by SRB assay; assay type: functional; conditions: 72 h, read-out: ED50 (the source's name)
ZR-75-1 = test: Cytotoxicity against human ZR-75-1 cells after 3 days by SRB assay; assay type: functional; conditions: ZR-75-1, 72 h, read-out: ED50 (the source's name)
[10] = Cytotoxicity against human U373 cells after 3 days by SRB assay; assay type: functional, U-373MG ATCC; conditions: U373 MG, 72 h, read-out: ED50 (the source's name)

SMILES	EC50 (Plasmodium falciparum [1])	EC50 (Plasmodium falciparum [2])	selectivity ratio [3]	selectivity ratio [4]	EC50 [5]	EC50 (HT-1080)	EC50 [6]	EC50 (SK-MEL-2)	EC50 [7]	CC50 at 72 h [8]	EC50 [9]	EC50 (P388)	EC50 (A-431)	EC50 (LNCaP)	EC50 (ZR-75-1)	EC50 [10]
COC1=C[C@@]23CCN(C)[C@@H](Cc4ccc(OC)c(O)c42)C3=CC1=O	> 10 µg/mL	> 10 µg/mL														
COc1cc2c(cc1OC)[C@@H]1Cc3ccc(O)c(OC)c3CN1CC2	2.84 µg/mL (≈ 8.32 µM)	0.84 µg/mL (≈ 2.46 µM)	> 7	> 24												
COc1ccc2c(c1)C[C@H]1NCCc3cc4c(c-2c31)OCO4	0.44 µg/mL (≈ 1.49 µM)	2.27 µg/mL (≈ 7.69 µM)	45	> 9	3.4 µg/mL (≈ 11.5 µM)	2.2 µg/mL (≈ 7.45 µM)	2.3 µg/mL (≈ 7.79 µM)	12.6 µg/mL (≈ 42.7 µM)	4.1 µg/mL (≈ 13.9 µM)	2 µg/mL (≈ 6.77 µM)	0.9 µg/mL (≈ 3.05 µM)	2.2 µg/mL (≈ 7.45 µM)	4.6 µg/mL (≈ 15.6 µM)	2.4 µg/mL (≈ 8.13 µM)	2.4 µg/mL (≈ 8.13 µM)	1.9 µg/mL (≈ 6.43 µM)
COC1=C(OC)[C@]23CCc4cc5c(cc4[C@]2(CCN3C)CC1=O)OCO5	> 10 µg/mL	> 10 µg/mL														
COc1cc2c(c(O)c1OC)CCN1Cc3c(ccc(OC)c3OC)C[C@@H]21	1.61 µg/mL (≈ 4.33 µM)	0.55 µg/mL (≈ 1.48 µM)	> 12	> 36												
COc1cc2c(cc1OC)-c1c3c(cc4c1[C@@H](C2)N(C)CC4)OCO3	1.26 µg/mL (≈ 3.71 µM)	2.55 µg/mL (≈ 7.51 µM)	4	2	2.2 µg/mL (≈ 6.48 µM)	1.7 µg/mL (≈ 5.01 µM)	6.1 µg/mL (≈ 18 µM)	3.8 µg/mL (≈ 11.2 µM)	2.1 µg/mL (≈ 6.19 µM)	1.6 µg/mL (≈ 4.71 µM)	0.9 µg/mL (≈ 2.65 µM)	0.6 µg/mL (≈ 1.77 µM)	1.7 µg/mL (≈ 5.01 µM)	1.9 µg/mL (≈ 5.6 µM)	2.8 µg/mL (≈ 8.25 µM)	1.5 µg/mL (≈ 4.42 µM)
COc1cc2c(c(O)c1OC)[C@@H]1Cc3ccc(OC)c(OC)c3CN1CC2	4.34 µg/mL (≈ 11.7 µM)	1.91 µg/mL (≈ 5.14 µM)	> 5	> 10												
CN1CCc2cc3c(c4c2[C@H]1Cc1cc(O)ccc1-4)OCO3	3.15 µg/mL (≈ 10.7 µM)	1.78 µg/mL (≈ 6.03 µM)	2	4	8.9 µg/mL (≈ 30.1 µM)	7.6 µg/mL (≈ 25.7 µM)	6.9 µg/mL (≈ 23.4 µM)	> 20 µg/mL	11.9 µg/mL (≈ 40.3 µM)	4.1 µg/mL (≈ 13.9 µM)	1.2 µg/mL (≈ 4.06 µM)	> 5 µg/mL	6.7 µg/mL (≈ 22.7 µM)	7.3 µg/mL (≈ 24.7 µM)	13.6 µg/mL (≈ 46 µM)	4.9 µg/mL (≈ 16.6 µM)
COc1ccc2c(c1)C[C@@H]1c3c(cc4c(c3-2)OCO4)CCN1C	2.56 µg/mL (≈ 8.28 µM)	1.61 µg/mL (≈ 5.2 µM)	> 1	1	2.9 µg/mL (≈ 9.37 µM)	1.8 µg/mL (≈ 5.82 µM)	12.2 µg/mL (≈ 39.4 µM)	> 20 µg/mL	3.2 µg/mL (≈ 10.3 µM)	2.5 µg/mL (≈ 8.08 µM)	1.2 µg/mL (≈ 3.88 µM)	> 5 µg/mL	1.3 µg/mL (≈ 4.2 µM)	2.9 µg/mL (≈ 9.37 µM)	2.6 µg/mL (≈ 8.4 µM)	1.3 µg/mL (≈ 4.2 µM)
COc1c(O[C@@H]2O[C@H](CO)[C@@H](O)[C@H](O)[C@H]2O)cc2c3c1-c1ccccc1C[C@H]3NCC2	> 10 µg/mL	> 10 µg/mL			> 20 µg/mL	> 20 µg/mL	> 20 µg/mL	> 20 µg/mL	> 20 µg/mL	> 20 µg/mL	> 20 µg/mL	> 20 µg/mL	> 20 µg/mL	> 20 µg/mL	> 20 µg/mL	> 20 µg/mL
COc1cc2c(cc1O)-c1c3c(cc4c1[C@@H](C2)N(C)CC4)OCO3	2.01 µg/mL (≈ 6.18 µM)	2.88 µg/mL (≈ 8.85 µM)	1	1	2.5 µg/mL (≈ 7.68 µM)	2.9 µg/mL (≈ 8.91 µM)	3.1 µg/mL (≈ 9.53 µM)	18.8 µg/mL (≈ 57.8 µM)	4.1 µg/mL (≈ 12.6 µM)	1.8 µg/mL (≈ 5.53 µM)	1.2 µg/mL (≈ 3.69 µM)	0.4 µg/mL (≈ 1.23 µM)	12.6 µg/mL (≈ 38.7 µM)	1.9 µg/mL (≈ 5.84 µM)	2.1 µg/mL (≈ 6.45 µM)	1.7 µg/mL (≈ 5.22 µM)
COc1cc2c(cc1OC)CN1CCc3cc(OC)c(OC)c(O)c3[C@@H]1C2	2.23 µg/mL (≈ 6 µM)	1.94 µg/mL (≈ 5.22 µM)	> 9	> 10												
COc1cc2c(cc1OC)-c1c3c(cc4c1[C@@H](C2)NCC4)OCO3	0.47 µg/mL (≈ 1.44 µM)	1.03 µg/mL (≈ 3.17 µM)	2		2 µg/mL (≈ 6.15 µM)	1.7 µg/mL (≈ 5.22 µM)	13.2 µg/mL (≈ 40.6 µM)	3.3 µg/mL (≈ 10.1 µM)	1.7 µg/mL (≈ 5.22 µM)	0.8 µg/mL (≈ 2.46 µM)	0.7 µg/mL (≈ 2.15 µM)	0.6 µg/mL (≈ 1.84 µM)	0.8 µg/mL (≈ 2.46 µM)	1.5 µg/mL (≈ 4.61 µM)	1.7 µg/mL (≈ 5.22 µM)	0.6 µg/mL (≈ 1.84 µM)

Reference: ChEMBL document CHEMBL1147366, “Cytotoxic and antimalarial alkaloids from the tubers of Stephania pierrei” (J Nat Prod, 1993)
